According to PMC5271563 (ChemMedChem, 2016):
Entries after “also recorded” stand apart in the source; their conditions may differ. One block for each molecule: values may come before it.

What was measured:
hCD44(21–178) [1] = biological target: T1, hCD44(21–178) (Homo sapiens, UniProt P16070); experiment: NMR binding: 2D [1H,15N]-sofast-HMQC / 1D 1H-aliphatic spectra of 15N-hCD44; details: for binding by 2D [1H,15N]-sofast-HMQC: 20 μM 15N-hCD44(21–178)
In short: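 Human CD44 HA-binding domain (Q21–V178) was expressed in E. coli BL21(DE3) gold pLysS in M9 with 15NH4Cl, refolded from urea-solubilised inclusion bodies, and purified as monomer by size exclusion. 2D [1H,15N]-sofast-HMQC (48 scans) and 1D 1H (128 scans) spectra were recorded at 300 K in 50 mM phosphate, 150 mM NaCl, 0.02% NaN3, pH 6.7. Spectra were compared with and without test peptide.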

[2] = Solubility under binding study conditions; assay type: physicochemical; details: under the binding study conditions
hCD44(21–178) [3] = biological target: T1, hCD44(21–178); experiment: NMR displacement / ternary binding experiments by 2D [1H,15N]-sofast-HMQC
DF1485 antibody = experiment: 2D [1H,13C]-HSQC of 13C-A6 peptide with antibody; assay type: binding, mouse; details: 5 μM 13C-A6 peptide, 4 μM DF1485
In short: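 Test peptide carries a 13C-labelled N-acetyl methyl. 2D [1H,13C]-HSQC spectra were recorded without and with the mouse anti-CD44 monoclonal antibody DF1485 ([…]), using 64 scans and 4096 × 128 complex points. Conditions: 300 K, 600 or 700 MHz with cryoprobe, 50 mM phosphate, 150 mM NaCl, 0.02% NaN3, pH 6.7. Read-out was broadening or chemical shift change of the methyl signal.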

hCD44(21–178) [4] = biological target: T1, hCD44(21–178); experiment: Isothermal Titration Calorimetry; assay type: binding; details: 23°C, pH 6.7, 5% DMSO
hCD44(21–178) [5] = biological target: T1, hCD44(21–178); experiment: ITC competition; assay type: binding
hCD44(21–178) [6] = biological target: T1, hCD44(21–178); experiment: Saturation Transfer Difference; assay type: binding; details: saturating for 2 seconds at −0.28 ppm
In short: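 STD spectra used 128 scans, with 2 s saturation on-resonance at −0.28 ppm and off-resonance reference at −10 ppm. Samples contained hCD44(21–178) and test ligand, with HA8 as positive control. Conditions: 300 K in 50 mM phosphate, 150 mM NaCl, 0.02% NaN3, pH 6.7, on a 600 or 700 MHz spectrometer with cryoprobe.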

T1 sequence (P16070 21-178): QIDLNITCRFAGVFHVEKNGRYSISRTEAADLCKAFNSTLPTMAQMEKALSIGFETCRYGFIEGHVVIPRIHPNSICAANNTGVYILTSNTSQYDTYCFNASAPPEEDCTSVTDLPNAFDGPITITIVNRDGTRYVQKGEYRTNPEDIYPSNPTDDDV

binding by 2D [1H,15N]-sofast-HMQC (hCD44(21–178) [1]; 200 μM A5G27): no evidence of binding
Molecule: H-RLVSYNGIIFFLK-NH2 [A5G27]
solubility [2]: limited solubility; also recorded: fairly low solubility

Molecule: Ac-KPSSPPEE-NH2 [A6 Peptide]
displacement of DF1485 antibody from hCD44(21–178) (hCD44(21–178) [3]; 10 μM 15N-hCD44(21–178), 10 μM DF1485, addition of 500 μM A6 peptide): not displaced
binding to hCD44 in complex with HA8 (hCD44(21–178) [3]; A6, 15N-labeled hCD44(21–178)): did not observe significant binding
binding by 2D [1H,15N]-sofast-HMQC (hCD44(21–178) [1]; 500 μM A6 peptide, pH 6.7, listed as A6): could not observe any significant binding
binding by 2D [1H,15N]-sofast-HMQC (hCD44(21–178) [1]; 500 μM A6 peptide, pH 6.7, listed as A6-peptide): absence of appreciable binding
binding by 2D [1H,15N]-sofast-HMQC (hCD44(21–178) [1]; 500 μM A6 peptide, pH 6.7, listed as A6 peptide): No appreciable binding
interaction between 13C-A6 peptide and DF1485 antibody (DF1485 antibody): no appreciable binding
direct interaction by ITC (hCD44(21–178) [4]; hCD44 73 μM titrated with 1 mM A6 peptide): absence of direct interactions

binding by 2D [1H,15N]-sofast-HMQC (hCD44(21–178) [1]; 400 μM peptide): no significant binding
Molecule: Ac-SRPQGPFL-NH2

chemical shift perturbations in 2D [1H,15N]-sofast-HMQC (hCD44(21–178) [1]; 20 μM hCD44(21–178), 220 μM HA8, 300 K, pH 6.7): widespread perturbations
ΔH of HA8 binding in presence of compound 3 (ITC) (hCD44(21–178) [5]; 750-fold molar excess (55 mM) compound 3): -0.83 kcal/mol
Kd of HA8 in presence of compound 3 (ITC) (hCD44(21–178) [5]; hCD44(21–178) incubated with 750-fold molar excess (55 mM) compound 3, titrated with 1.6 mM HA8, 23°C, pH 6.7, 5% DMSO): 37.5 µM
STD effect (hCD44(21–178) [6]): significant STD effect
enthalpy of binding ΔH (ITC) (hCD44(21–178) [4]; hCD44 73 μM titrated with 1.6 mM HA8): -0.7 kcal/mol
Molecule: CC(=O)N[C@H]1[C@H](O[C@H]2[C@H](O)[C@@H](O)[C@H](O[C@H]3[C@H](O)[C@@H](CO)O[C@@H](O[C@H]4[C@H](O)[C@@H](O)[C@H](O[C@H]5[C@H](O)[C@@H](CO)O[C@@H](O[C@H]6[C@H](O)[C@@H](O)[C@H](O[C@H]7[C@H](O)[C@@H](CO)OC(O)[C@@H]7NC(C)=O)O[C@@H]6C(=O)O)[C@@H]5NC(C)=O)O[C@@H]4C(=O)O)[C@@H]3NC(C)=O)O[C@@H]2C(=O)O)O[C@H](CO)[C@@H](O)[C@@H]1O[C@@H]1O[C@H](C(=O)O)[C@@H](O)[C@H](O)[C@H]1O (stereo partly drawn) [HA8, [GlcNAc-GlcUA]4]
